Screening data as filed in PubChem.
Sampled rows, rich in hits. Any-hit rate of the full collection: about 1.7%.
CCR6 antag = antagonists of human CCR6 receptor; 340,000 compounds, 0.49% hits; P51684; inhibition, % at 20 µM; AID 493098; CHO-K1 CCR6 PathHunter beta-arrestin, luminescence, CCL20-stimulated;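 active means compounds whose inhibition of the agonist-driven luminescence signal at 20 µM reaches about 50%, limit read from the data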;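 further: cells stimulated with CCL20 at 14 nM final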
Target sequence (P51684 whole entry, looked up): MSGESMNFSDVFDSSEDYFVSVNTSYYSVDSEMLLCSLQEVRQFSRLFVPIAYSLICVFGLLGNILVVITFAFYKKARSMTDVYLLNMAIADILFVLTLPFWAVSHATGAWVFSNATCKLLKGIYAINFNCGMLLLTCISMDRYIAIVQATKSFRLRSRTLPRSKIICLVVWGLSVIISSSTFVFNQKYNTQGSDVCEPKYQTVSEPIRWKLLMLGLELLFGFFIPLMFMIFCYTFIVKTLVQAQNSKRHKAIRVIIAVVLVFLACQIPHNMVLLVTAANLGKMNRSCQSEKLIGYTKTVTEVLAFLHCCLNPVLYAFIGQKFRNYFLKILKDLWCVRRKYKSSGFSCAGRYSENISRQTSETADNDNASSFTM
APJ antagonist = antagonists of human APJ apelin receptor; P35414; CHO-K1 APJ beta-arrestin complementation, luminescence; inhibition, % at 20 µM; 330,000 compounds, 0.32% hits;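 active means inhibition above about 40% at 20 µM, limit read from the data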;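 further: cells challenged with 10 nM apelin-13 agonist together with compound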
PfGluPho inh = PfG6PD (Plasmodium falciparum) enzyme inhibition; PfGluPho enzyme, NADPH resazurin-diaphorase fluorescence; 350,000 compounds, 0.78% hits; inhibition, % at 20 µM;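 active means inhibition reaching at least a set limit at 20 µM in the primary screen, cut at about 59% in these data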
APJ ag = APJ receptor agonism | CHO-K1 APJ PathHunter beta-arrestin, luminescence; 0% DMSO wells, 100% apelin | P35414 | 330,000 compounds, 0.11% hits | activation, % at 20 µM;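 active means activation more than six SD over the plate average, tested at 20 µM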
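Material: CHO-K1 APJ beta-arrestin complementation cell line; Input: cell density 1000 per well; Incubation: compound stimulation 90 min at 25 °C, detection 60 min; Signal: luminescence from split beta-galactosidase complementation, Galacton Star/Emerald II substrate; Controls: DMSO-only wells as negative, 10 nM Apelin-13 as positive control.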
CXCR6 block = inhibitors of human CXCR6 receptor; 360,000 compounds, 0.36% hits; O00574; CHO-K1 PathHunter CXCR6 beta-arrestin, luminescence; inhibition, % at 20 µM; AID 602244; in the data active means inhibition above about 34%, passing the limit was not always enough;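 further: antagonist mode with CXCL16 agonist at 10 nM final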
Beta2AR agonist = activates human beta-2 adrenergic receptor causing internalization | P07550 | Am2.2-beta2AR cells, FAP receptor internalization, flow cytometry | response, % (concentration not given with the values) | 340,000 compounds, 0.43% hits;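 active means response above a set limit, near 3 SD of response in nonfluorescent compounds, cut at about 42% in these data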
PfG6PD confirm = PfG6PD inhibition, single-dose confirmed. inhibition, % at 20 µM. 2,400 compounds, 34% hits. AID 504753. shares compounds with PfGluPho inh. recombinant PfGluPho, NADPH-diaphorase-resazurin fluorescence;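 active means inhibition of at least 50% at 20 µM in any single replicate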
Diaph ctr 10uM = inhibits diaphorase or oxidizes, flagging false PfG6PD hits | inhibition, % at 20 µM | AID 504862 | 820 compounds, 39% hits | shares compounds with PfGluPho inh | diaphorase-coupled resazurin reduction, fluorescence, NADPH 10 uM;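 active means average inhibition reaching 50% or more with the compound at 20 µM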;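 further: resorufin red fluorescence formed as diaphorase reduces resazurin using NADPH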
Diaph ctr 30uM = counter-screen for P. falciparum G6PD inhibitors: diaphorase inhibitors, oxidizers | shares compounds with PfGluPho inh | Diaphorase/resazurin coupled assay, resorufin fluorescence, 30 uM NADPH | inhibition, % at 20 µM | 820 compounds, 29% hits;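 active means inhibition averaging 50% or more, tested at 20 µM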
Each line names hits and unclear results; the compound was inactive in the other large screens (follow-up assays come after a bar, where shown).

Cc1cccc(NC2=C(NC(=O)c3ccccc3)C(=O)c3ccccc3C2=O)c1	PfGluPho inh 83.5 | PfG6PD confirm 68.6 | Diaph ctr 10uM inactive | Diaph ctr 30uM inactive
O=C(Nc1cc(Cl)ccc1N1CCCC1)C1=NN(c2ccccc2)C(=O)CC1	none
COc1cc(-c2nnc3n2N=C(c2ccccc2)CS3)cc(OC)c1OC	PfGluPho inh 97.5 | PfG6PD confirm 60.2 | Diaph ctr 10uM inactive | Diaph ctr 30uM inactive
Cc1ccc2nc(/C(C#N)=C\c3ccc(N4CCOCC4)o3)[nH]c2c1	none
O=c1c2ccccc2sn1-c1cccc(Cl)c1	PfGluPho inh 128 (no result: CCR6 antag, APJ antagonist, APJ ag, Beta2AR agonist) | PfG6PD confirm 104 | Diaph ctr 10uM inactive | Diaph ctr 30uM inactive
CCCn1c(=N)n(CC(=O)c2ccc([N+](=O)[O-])cc2)c2ccccc21	PfGluPho inh 73 | PfG6PD confirm inactive
Cc1ccc(Cc2c(-c3ccc(C)cc3)nc3cc(C)ccn23)cc1	PfGluPho inh 63.1 (no result: CCR6 antag, APJ antagonist, APJ ag, Beta2AR agonist) | PfG6PD confirm inactive
COc1ccc(OC)c(C2=Nn3c(nnc3-c3cc(OC)c(OC)c(OC)c3)SC2)c1	PfGluPho inh 97.8 | PfG6PD confirm 88.8 | Diaph ctr 10uM 81.5 | Diaph ctr 30uM 69.8
COc1ccc(-n2nc3c(N4CCC(C(=O)NCCc5ccco5)CC4)nnc(C)c3c2C)cc1	none
O=C(NC1=C(NC2CCS(=O)(=O)C2)C(=O)c2ccccc2C1=O)c1ccccc1 (stereo unspecified)	PfGluPho inh 103.8 | PfG6PD confirm 95.4 | Diaph ctr 10uM 98.2 | Diaph ctr 30uM 90.0
Cc1nc2ccc(NC(=O)C3(C)CCCN(C(C)C)C3)cc2o1 (stereo unspecified)	none (no result: CCR6 antag, APJ antagonist, PfGluPho inh, APJ ag, Beta2AR agonist)
Cc1ccc(-n2c(N)c(C(N)=O)sc2=S)cc1	PfGluPho inh 69.1 | PfG6PD confirm inactive
CCCCNC(=O)c1ccccc1SCC(=O)NC1CCCCCCC1	none
COc1cc2c(cc1OC)CN(S(=O)(=O)c1ccc(Cl)nc1)CC2	none
Cc1ccn2c(Cc3ccccc3)c(-c3ccc(Br)cc3)nc2c1	PfGluPho inh 108.1 (no result: CCR6 antag, APJ antagonist, APJ ag, Beta2AR agonist) | PfG6PD confirm inactive
c1ccc2[nH]c(-c3cnco3)cc2c1	none
CCc1c(C)sc(NC(=O)Cn2nc(C)c([N+](=O)[O-])c2C)c1C(N)=O	PfGluPho inh 69 | PfG6PD confirm inactive
N=c1n(CCN2CCOCC2)c2ccccc2n1CC(=O)c1cccc([N+](=O)[O-])c1	PfGluPho inh 75 | PfG6PD confirm inactive
C[C@H](NC(=O)c1ncn2c1C(=O)N[C@@H](C)C2)c1ccccc1	none (no result: CCR6 antag, APJ antagonist, APJ ag, Beta2AR agonist)
O=S(=O)(Nc1ccccc1F)c1cccc(NC(=S)NCCN2CCOCC2)c1	PfGluPho inh 96.2 | PfG6PD confirm 77.2 | Diaph ctr 10uM inactive | Diaph ctr 30uM inactive
Oc1ccc(NCc2cccc(OCc3ccccc3)c2)cc1	PfGluPho inh 59 | PfG6PD confirm inactive
COc1ccc(NC(=S)NC(NC(=O)CCl)C(Cl)(Cl)Cl)c([N+](=O)[O-])c1 (stereo unspecified)	PfGluPho inh 65.4 | PfG6PD confirm inactive
Nc1cc2nc3ccccc3oc-2cc1=O	PfGluPho inh 73.7 | PfG6PD confirm inactive
O=C(Cc1ccccc1)NCC(=O)OCC(=O)c1ccc([N+](=O)[O-])cc1	PfGluPho inh 67.9 | PfG6PD confirm 67.1 | Diaph ctr 10uM inactive | Diaph ctr 30uM inactive
CSc1nc(C(=O)N2CCCC(N3CCN(c4ccccc4C)CC3)C2)cs1 (stereo unspecified)	none
O=C1NC[C@@H](CCCCN2C[C@H](Cc3ccc(O)cc3)N(CCC3CCCCC3)C(=O)C2=O)N(Cc2ccccc2)C1=O	none (no result: CCR6 antag, APJ antagonist, PfGluPho inh, APJ ag, Beta2AR agonist)
NC(=O)C1CCN(C2=C(Cl)C(=O)c3ccccc3C2=O)CC1	PfGluPho inh 74, Beta2AR agonist 46 | PfG6PD confirm inactive
CCN(CC)c1ccc(N=C2C(=O)Nc3ccccc32)cc1	PfGluPho inh 68.1 | PfG6PD confirm inactive
O=C(CCc1ccccc1)Oc1ccccc1[N+](=O)[O-]	none (no result: CXCR6 block)
O=C(Nc1nc(=S)ss1)c1c(F)cccc1F	PfGluPho inh 62 | PfG6PD confirm inactive
O=S(=O)(c1ccccc1)N1CCN(S(=O)(=O)c2ccc(F)cc2)CC1	none
